Assay results: ChEMBL document CHEMBL4689842, “EUbOPEN Chemogenomics Library wave 1” (2021)

Assays:
Format in all cases: toxicity, cell-based
[1] = system: U2OS; experiment: Incucyte cell viability with U2OS; settings: human, 10 µM, compound concentration 10 uM; further: filed as whole numbers so only -1 and 0 and 1 occur
[2] = system: Fibroblast; experiment: Multiplex assay against human fibroblast
Procedure, shortened: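 Values for tubulin, mitochondrial-mass and membrane-permeability phenotypes are per cents of cells with healthy nuclei. These cells were identified by CellPathfinder machine-learning gating of live cells that had been stained at seeding with Hoechst33342, BioTracker Green Microtubule Cytoskeleton Dye, MitoTracker Red and Annexin V Alexa Fluor 680 and imaged on a CQ1 microscope at 37°C and 5% CO2 after compound addition. The gating first set Hoechst high-intensity objects apart from normal cells, then split normal cells into healthy, pyknosed or fragmented nuclei, and pyknosed cells into mitotic or apoptotic.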

[3] = system: Fibroblast; experiment: Incucyte cell viability with human fibroblast; settings: 10 µM, compound concentration 10 uM; further: filed as whole numbers so only -1 and 0 and 1 occur
[4] = 6 h, replicate number 1, timepoint 6 hours
[5] = 12 h, replicate number 1, timepoint 12 hours
[6] = 18 h, replicate number 1, timepoint 18 hours
[7] = 24 h, replicate number 1, timepoint 24 hours
[8] = 12 h, 1 µM, compound concentration 1 uM, replicate 1
[9] = 12 h, 1 µM, compound concentration 1 uM, replicate 2
[10] = 12 h, 10 µM, compound concentration 10 uM, replicate 1
[11] = 12 h, 10 µM, compound concentration 10 uM, replicate 2
[12] = 24 h, 1 µM, compound concentration 1 uM, replicate 1
[13] = 24 h, 1 µM, compound concentration 1 uM, replicate 2
[14] = 24 h, 10 µM, compound concentration 10 uM, replicate 1
[15] = 24 h, 10 µM, compound concentration 10 uM, replicate 2

In the case of CCOc1ccn(-c2ccc(F)cc2)c(=O)c1C(=O)Nc1ccc(Oc2ccnc(N)c2Cl)c(F)c1 [BMS-777607], the “Growth Rate” value ([1]; 0 h, replicate number 1, timepoint 0 hours) is reported as 1, the “Growth Rate” value ([1]; 0 h, replicate number 2, timepoint 0 hours) is reported as 0 and the “Growth Rate” value [1, 4] is reported as 0. The “Growth Rate” value [1, 5] was 0, the “Growth Rate” value [1, 6] was 0 and the “Growth Rate” value [1, 7] was 0. For the same compound, the “Population Apoptotic (%)” value [2, 8] was 77%, the “Population Fragmented Nuclei (%)” value [2, 8] was 30% and the “Population Healthy Nuclei (%)” value [2, 8] was 58%. For the same compound, the “Population Hoechst High Intensity Objects (%)” value [2, 8] was 13%, the “Population Membrane Permeable-Phenotype (%)” value [2, 8] was 10% and the “Population Mitochondria Different-Phenotype (%)” value [2, 8] was 4%. The “Population Mitotic Cells (%)” value [2, 8] was 22%, the “Population Normal (%)” value [2, 8] was 86% and the “Population Pyknosed Nuclei (%)” value [2, 8] was 10%. The “Population Tubulin-Different-Phenotype (%)” value [2, 8] was 22%, the “Total Cell Count” value [2, 8] was 251 and the “Population Apoptotic (%)” value [2, 9] was 100%. For the same compound, the “Population Fragmented Nuclei (%)” value [2, 9] was 56%, the “Population Healthy Nuclei (%)” value [2, 9] was 39% and the “Population Hoechst High Intensity Objects (%)” value [2, 9] was 29%. For the same compound, the “Population Membrane Permeable-Phenotype (%)” value [2, 9] was 17%, the “Population Mitochondria Different-Phenotype (%)” value [2, 9] was 17% and the “Population Mitotic Cells (%)” value [2, 9] was 0%. For the same compound, the “Population Normal (%)” value [2, 9] was 70%, the “Population Pyknosed Nuclei (%)” value [2, 9] was 3% and the “Population Tubulin-Different-Phenotype (%)” value [2, 9] was 47%. For the same compound, the “Total Cell Count” value [2, 9] was 82, the “Population Apoptotic (%)” value [2, 10] was 86% and the “Population Fragmented Nuclei (%)” value [2, 10] was 27%. For the same compound, the “Population Healthy Nuclei (%)” value [2, 10] was 60%, the “Population Hoechst High Intensity Objects (%)” value [2, 10] was 15% and the “Population Membrane Permeable-Phenotype (%)” value [2, 10] was 1%. The “Population Mitotic Cells (%)” value [2, 10] was 13%, the “Population Normal (%)” value [2, 10] was 84% and the “Population Pyknosed Nuclei (%)” value [2, 10] was 12%. The “Total Cell Count” value [2, 10] was 212, the “Population Apoptotic (%)” value [2, 11] was 80% and the “Population Fragmented Nuclei (%)” value [2, 11] was 54%. For the same compound, the “Population Healthy Nuclei (%)” value [2, 11] was 36%, the “Population Hoechst High Intensity Objects (%)” value [2, 11] was 38% and the “Population Membrane Permeable-Phenotype (%)” value [2, 11] was 4%. For the same compound, the “Population Mitochondria Different-Phenotype (%)” value [2, 11] was 4%, the “Population Mitotic Cells (%)” value [2, 11] was 20% and the “Population Normal (%)” value [2, 11] was 61%. For the same compound, the “Population Pyknosed Nuclei (%)” value [2, 11] was 8%, the “Population Tubulin-Different-Phenotype (%)” value [2, 11] was 0% and the “Total Cell Count” value [2, 11] was 92. The “Population Apoptotic (%)” value [2, 12] was 85%, the “Population Fragmented Nuclei (%)” value [2, 12] was 27% and the “Population Healthy Nuclei (%)” value [2, 12] was 62%. For the same compound, the “Population Hoechst High Intensity Objects (%)” value [2, 12] was 11%, the “Population Membrane Permeable-Phenotype (%)” value [2, 12] was 8% and the “Population Mitochondria Different-Phenotype (%)” value [2, 12] was 8%. The “Population Mitotic Cells (%)” value [2, 12] was 14%, the “Population Normal (%)” value [2, 12] was 88% and the “Population Pyknosed Nuclei (%)” value [2, 12] was 10%. The “Population Tubulin-Different-Phenotype (%)” value [2, 12] was 19%, the “Total Cell Count” value [2, 12] was 226 and the “Population Apoptotic (%)” value [2, 13] was 50%. The “Population Fragmented Nuclei (%)” value [2, 13] was 63%, the “Population Healthy Nuclei (%)” value [2, 13] was 32% and the “Population Hoechst High Intensity Objects (%)” value [2, 13] was 31%. For the same compound, the “Population Membrane Permeable-Phenotype (%)” value [2, 13] was 10%, the “Population Mitochondria Different-Phenotype (%)” value [2, 13] was 21% and the “Population Mitotic Cells (%)” value [2, 13] was 50%. For the same compound, the “Population Normal (%)” value [2, 13] was 68%, the “Population Pyknosed Nuclei (%)” value [2, 13] was 3% and the “Population Tubulin-Different-Phenotype (%)” value [2, 13] was 31%. For the same compound, the “Total Cell Count” value [2, 13] was 85, the “Population Apoptotic (%)” value [2, 14] was 80% and the “Population Fragmented Nuclei (%)” value [2, 14] was 26%. The “Population Healthy Nuclei (%)” value [2, 14] was 62%, the “Population Hoechst High Intensity Objects (%)” value [2, 14] was 9% and the “Population Membrane Permeable-Phenotype (%)” value [2, 14] was 0%. For the same compound, the “Population Mitochondria Different-Phenotype (%)” value [2, 14] was 4%, the “Population Mitotic Cells (%)” value [2, 14] was 19% and the “Population Normal (%)” value [2, 14] was 90%. The “Total Cell Count” value [2, 14] was 214, the “Population Apoptotic (%)” value [2, 15] was 50% and the “Population Fragmented Nuclei (%)” value [2, 15] was 54%. The “Population Healthy Nuclei (%)” value [2, 15] was 35%, the “Population Hoechst High Intensity Objects (%)” value [2, 15] was 35% and the “Population Membrane Permeable-Phenotype (%)” value [2, 15] was 5%. The “Population Mitochondria Different-Phenotype (%)” value [2, 15] was 10%, the “Population Mitotic Cells (%)” value [2, 15] was 50% and the “Population Normal (%)” value [2, 15] was 64%. The “Population Pyknosed Nuclei (%)” value [2, 15] was 10%, the “Population Tubulin-Different-Phenotype (%)” value [2, 15] was 0% and the “Total Cell Count” value [2, 15] was 88. The “Growth Rate” value [3, 4] was 0, the “Growth Rate” value [3, 5] was 0 and the “Growth Rate” value [3, 6] was 0. The “Growth Rate” value [3, 7] was 0.
